Format in all cases: nucleic-acid assay
The test system of assay [1] is Nucleic Acid. Description: Binding affinity to 5^-GAGAAAATACC-3^ sequence of [32P] labeled DNA at 2 uM after 120 mins by DNase1 foot printing. A digest of the protocol:
(§1)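 5'-32P-labeled PCR duplexes (158-mer upper strand, 135-mer lower strand) were equilibrated with varying peptide concentrations in 5 mM sodium cacodylate, pH 6.5, at room temperature for 120 min. DNase I (final 0.009 unit/mL, limited to <30% digestion) was added for 10 min at 37 °C. Products were resolved on denaturing 8% polyacrylamide/8 M urea gels and band volumes integrated to give fractional saturation. Apparent K was taken as the peptide concentration at 50% saturation. Hill coefficient came from the slope of a least-squares Hill plot using at least six points.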

Assay [2] has as its system Nucleic Acid. Description: Binding affinity to 13-mer DNA duplex U4A-L4T assessed as conformational change after 60 mins by circular dichroism. A digest of the protocol:
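CD spectra were recorded at 37 °C after 60 min incubation. Difference spectra were obtained by subtracting the duplex-alone and peptide-alone contributions.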
In general terms: Circular dichroism is the unequal absorption of left and right circularly polarised light.

The test system of assay [3] is Nucleic Acid. Description: Binding affinity to 5^-TTTTCTC-3^ sequence of [32P] labeled DNA at 2 uM after 120 mins by DNase1 foot printing. The gist of the method:
as §1

Assay [4] deals with Nucleic Acid. The experiment in a line: Binding affinity to 5^-TTTTCTCC-3^ sequence of [32P] labeled DNA at 2 uM after 120 mins by DNase1 foot printing. A digest of the protocol: as §1
Assay [5] concerns Nucleic Acid. The experiment in a line: Binding affinity to 5^-TTTC-3^ sequence of [32P] labeled DNA at 2 uM after 120 mins by DNase1 foot printing. The gist of the method:
as §1

The subject of assay [6] is Nucleic Acid. The experiment in a line: Binding affinity to 5^-GGAGAAAATACC-3^ sequence of [32P] labeled DNA at 2 uM after 120 mins by DNase1 foot printing. The gist of the method:
as §1

Assay [7] has as its system Nucleic Acid. The experiment in a line: Binding affinity to 5^-TTTCACA-3^ sequence of [32P] labeled DNA at 2 uM after 120 mins by DNase1 foot printing. The gist of the method:
as §1

In assay [8] the test system is Nucleic Acid. The experiment in a line: Binding affinity to 5^-ATTTTCTCC-3^ sequence of [32P] labeled DNA at 2 uM after 120 mins by DNase1 foot printing. A digest of the protocol: as §1

Molecules are shown by their SMILES. The source made the active and inactive calls. The calls are words filed in the database; no cut-off is given here. Starred links: 1 amine or outer side, 2 acyl side, 3 side chain; linkers in the order of their positions; H or OH if unused. Non-standard residues stand in square brackets, D forms with d. Residues, ends and D or L forms follow the SMILES beside them. X1 = Cn1cc(N[*:1])cc1C(=O)[*:2]

On to `Cn1cc(NC(=O)c2cc(NC(=O)[C@H](CCCCN)NC(=O)[C@H](CCCNC(=N)N)NC(=O)[C@@H]3CCCN3C(=O)[C@@H](N)Cc3cnc[nH]3)cn2C)cc1C(=O)Nc1cc(C(=O)Nc2cc(C(=O)N[C@@H](CCCCN)C(=O)N[C@@H](CCCNC(=N)N)C(N)=O)n(C)c2)n(C)c1` (H-HPRK[X1][X1][X1][X1]KR-NH2), for which the Ka in assay [1] came to 2.7e+06 M⁻¹; in assay [3] it was 3.4e+06 M⁻¹. Moreover, the Activity entry in assay [2] was “Dose-dependent effect”.

As to `Cn1cc(NC(=O)c2cc(NC(=O)C(CCCCN)NC(=O)[C@H](CCCNC(=N)N)NC(=O)[C@@H]3C[C@@H](O)CN3C(=O)[C@@H](N)Cc3cnc[nH]3)cn2C)cc1C(=O)Nc1cc(C(=O)Nc2cc(C(=O)N[C@@H](CCCCN)C(=O)N[C@@H](CCCNC(=N)N)C(N)=O)n(C)c2)n(C)c1` (single isomer, unassigned), the Ka in assay [4] came to 3.6e+06 M⁻¹; in assay [5] it was 1.4e+06 M⁻¹; in assay [6] it was 4.7e+06 M⁻¹. The result in assay [2] was Active.

`Cn1cc(NC(=O)c2cc(NC(=O)[C@H](CCCCN)NC(=O)[C@H](CCCNC(=N)N)NC(=O)[C@@H]3CCCN3C(=O)[C@@H](N)Cc3cnc[nH]3)cn2C)cc1C(=O)Nc1cc(C(=O)Nc2cc(C(=O)N[C@@H](CCCNC(=N)N)C(N)=O)n(C)c2)n(C)c1`: the Ka in assay [7] turned out to be 8.4e+06 M⁻¹; in assay [8], 9.7e+06 M⁻¹. In addition, the result in assay [2] was Active.
